≈ marks a conversion by molar mass, not a printed value.

The first test deals with Mycobacterium tuberculosis. In words: Activity against Mycobacterium tuberculosis (H37Rv) using the standard BACTEC radiometric growth assay. In kind it is functional.
Details: not given
In outline:
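BACTEC radiometric MIC against M. tuberculosis H37Rv. Compounds in DMSO (1 mg/mL stock), final 50, 25, 12.5, 6.25, 3.0, 1.5 µg/mL. Inoculum 0.1 mL of a 1.0 McFarland suspension. Controls: DMSO direct control and 1:100 organism dilution. Incubated 37 °C, growth index read daily until the 1:100 control reached 30. MIC = lowest concentration with 1-day GI change below the 1:100 control.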
Consider `CCCCCCCCC[S+]([O-])CC(N)=O` (single isomer, unassigned), for which the MIC came out at 25 µg/mL (≈ 107 µM).

Staying with this test, now noted: Mycobacterium tuberculosis; read-out: MIC.
On to `CCCCCCCCC[S+]([O-])CC(N)=O` (racemic), for which the MIC was 25 µg/mL (≈ 107 µM).
Take `NC(=O)CS(=O)(=O)CCCCc1ccccc1`: the MIC is above 25 µg/mL.
Regarding `CC(C)CCCCCCCS(=O)(=O)CC(N)=O`, the MIC is 1.5 µg/mL (≈ 5.69 µM).
Same read-out and setting: as for `CC(C)CCCC(C)CCS(=O)(=O)CC(N)=O` (stereo unspecified), the figure is 6.25 µg/mL (≈ 23.7 µM); as for `CCCCCCC/C=C\S(=O)(=O)CC(N)=O`, 12.5 µg/mL (≈ 50.5 µM).
`NNC(=O)c1ccncc1` [ISONIAZID]: the MIC amounted to 0.1 µg/mL (≈ 0.729 µM).
Take `CCCCCCCCCCCCS(=O)(=O)CC(N)=O`: the MIC amounted to 12.5 µg/mL (≈ 42.9 µM).
Consider `C/C=C/C/C=C/CCC(=O)[C@H]1O[C@H]1C(N)=O` [CERULENIN], for which the MIC worked out at 1.5 µg/mL (≈ 6.72 µM).
On the same count and under the same terms, as for `CCCCCCCCS(=O)(=O)CC(=O)O`, the figure is above 25 µg/mL.
Still for that read-out and setting: as for `NC(=O)CS(=O)(=O)CCCCCc1ccccc1`, the figure is 12.5 µg/mL (≈ 46.4 µM); as for `CCCCCCCCC[S+]([O-])CC(=O)OC` (racemic), above 25 µg/mL.
Same read-out and setting: as for `CO[C@H]1/C=C/O[C@@]2(C)Oc3c(C)c(O)c4c(O)c(c(/C=N/N5CCN(C)CC5)c(O)c4c3C2=O)NC(=O)/C(C)=C\C=C\[C@H](C)[C@H](O)[C@@H](C)[C@@H](O)[C@@H](C)[C@H](OC(C)=O)[C@@H]1C` [RIFAMPIN], the figure is 2 µg/mL (≈ 2.43 µM).
For the molecule `CCCCCCCC[S+]([O-])CC(=O)OCc1ccccc1` (stereo unspecified), the MIC was 6.25 µg/mL (≈ 20.1 µM).
On the same count and under the same terms, as for `CN[C@@H]1[C@H](O[C@H]2[C@H](O[C@H]3[C@H](O)[C@@H](O)[C@H](N=C(N)N)[C@@H](O)[C@@H]3N=C(N)N)O[C@@H](C)[C@]2(O)C=O)O[C@@H](CO)[C@H](O)[C@H]1O` [STREPTOMYCIN], the figure is 2 µg/mL (≈ 3.44 µM); as for `CCCCCCC/C=C/S(=O)(=O)CC(N)=O`, 12.5 µg/mL (≈ 50.5 µM); as for `CCCCCCCCCCOCC(N)=O`, above 25 µg/mL.
Same read-out and setting: as for `CCCCCCCCS(=O)(=O)NS(N)(=O)=O`, the figure is above 25 µg/mL; as for `CCCCCCCCCC[S+]([O-])CC(N)=O` (stereo unspecified), 6.25 µg/mL (≈ 25.3 µM).
Still for that read-out and setting: as for `CCCCCCCCS(=O)(=O)CC(N)=O`, the figure is 6.25 µg/mL (≈ 26.6 µM); as for `CCCCCCCCC[S+]([O-])CC(=O)OC` (single isomer, unassigned), above 25 µg/mL; as for `CCCCCCCCS(=O)(=O)NC(N)=O`, above 25 µg/mL.
In the case of `CCCCCCCCC[S@@+]([O-])CC(N)=O`, the MIC stood at 25 µg/mL (≈ 107 µM).
On the same count and under the same terms, as for `CCCCCCCCCCS(=O)(=O)CC(N)=O`, the figure is 1.5 µg/mL (≈ 5.69 µM); as for `CCCCCCCCCCP(=O)([O-])CC(N)=O.[K+]`, above 50 µg/mL.
Take `CCCCCCS(=O)(=O)CC(N)=O`: the MIC is above 50 µg/mL.
Still for that read-out and setting: as for `CCCCCCCCS(=O)(=O)CC(=O)OCc1ccccc1`, the figure is 12.5 µg/mL (≈ 38.3 µM); as for `CCCCCCCCCCS(=O)(=O)C(C)C(N)=O` (stereo unspecified), above 25 µg/mL; as for `CCCCCCCCCS(=O)(=O)CC(N)=O`, 3 µg/mL (≈ 12 µM).
For the molecule `NC(=O)c1cnccn1` [PYRAZINAMIDE], the MIC came to 100 µg/mL (≈ 812 µM).
Take `CCCCCCCCCCCCCCCCCCS(=O)(=O)CC(N)=O`: the MIC is above 50 µg/mL.
For `CCCCCCCS(=O)(=O)CC(N)=O`, the MIC was above 25 µg/mL.
`CCCCCCCCCCSCC(N)=O`: the MIC came to 25 µg/mL (≈ 108 µM).
In the case of `CCCCCCCCCCS(=O)(=O)CCC(N)=O`, the MIC was above 25 µg/mL.
Take `NC(=O)CS(=O)(=O)CCCCCCc1ccccc1`: the MIC is 12.5 µg/mL (≈ 44.1 µM).
Consider `CC[C@@H](CO)NCCN[C@@H](CC)CO` [ETHAMBUTOL], for which the MIC turned out to be 2 µg/mL (≈ 9.79 µM).
Consider `C=C/C(C)=C/[C@@]1(C)SC(=O)C(C)=C1O` [THIOLACTOMYCIN], for which the MIC is 25 µg/mL (≈ 119 µM).
On to `CCCCCCCCS(=O)(=O)CC(=O)OC`, for which the MIC is above 25 µg/mL.
On to `CCCCCCCC[S+]([O-])CC(=O)OC` (stereo unspecified), for which the MIC came out at 12.5 µg/mL (≈ 53.3 µM).
On the same count and under the same terms, as for `CCCCCCCCS(=O)(=O)NS(C)(=O)=O`, the figure is above 25 µg/mL; as for `CCOCCOCCS(=O)(=O)CC(N)=O`, above 25 µg/mL.

For the origin of these results see ChEMBL document CHEMBL1133632, “A new class of antituberculosis agents” (2000).
